# Shown are actives, neighbours in structure and some others; about 3.4% of the full set was active somewhere.
# VIM-2 inhibitor: VIM-2 metallo-beta-lactamase inhibitors, primary screen, biochemical, epi-absorbance readout, Pseudomonas aeruginosa enzyme; 290,000 compounds, 0.89% hits; purified VIM-2, nitrocefin hydrolysis, epi-absorbance fluorescence; inhibition, % at 5.6 µM; AID 1527, 2009;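 active = inhibition above the mean of all tested compounds plus 3 SD, cutoff set per screening run, cut at about 7.5% in these data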;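 note: red hydrolysis product quenches plate fluorescence so inhibitors raise well fluorescence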
# TMEM16A act: TMEM16A chloride channel activators or potentiators, primary screen, cell-based, HTS; HEK293 TMEM16A/YFP-H148Q/I152L, iodide quench fluorescence; stronger effect = lower value; B-score at 10 µM; 340,000 compounds, 0.3% hits;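 active = fluorescence-ratio B-score plate-corrected deviation score at least 3 library SD below zero, with starting fluorescence score within 5 deviations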;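 note: channel opened by trigger with iodide after compound preincubation; score built on the fluorescence ratio of max minus min over baseline; more negative score means more quench and so TMEM16A activation or potentiation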
# Target sequence (Q8BHY3 whole entry, looked up): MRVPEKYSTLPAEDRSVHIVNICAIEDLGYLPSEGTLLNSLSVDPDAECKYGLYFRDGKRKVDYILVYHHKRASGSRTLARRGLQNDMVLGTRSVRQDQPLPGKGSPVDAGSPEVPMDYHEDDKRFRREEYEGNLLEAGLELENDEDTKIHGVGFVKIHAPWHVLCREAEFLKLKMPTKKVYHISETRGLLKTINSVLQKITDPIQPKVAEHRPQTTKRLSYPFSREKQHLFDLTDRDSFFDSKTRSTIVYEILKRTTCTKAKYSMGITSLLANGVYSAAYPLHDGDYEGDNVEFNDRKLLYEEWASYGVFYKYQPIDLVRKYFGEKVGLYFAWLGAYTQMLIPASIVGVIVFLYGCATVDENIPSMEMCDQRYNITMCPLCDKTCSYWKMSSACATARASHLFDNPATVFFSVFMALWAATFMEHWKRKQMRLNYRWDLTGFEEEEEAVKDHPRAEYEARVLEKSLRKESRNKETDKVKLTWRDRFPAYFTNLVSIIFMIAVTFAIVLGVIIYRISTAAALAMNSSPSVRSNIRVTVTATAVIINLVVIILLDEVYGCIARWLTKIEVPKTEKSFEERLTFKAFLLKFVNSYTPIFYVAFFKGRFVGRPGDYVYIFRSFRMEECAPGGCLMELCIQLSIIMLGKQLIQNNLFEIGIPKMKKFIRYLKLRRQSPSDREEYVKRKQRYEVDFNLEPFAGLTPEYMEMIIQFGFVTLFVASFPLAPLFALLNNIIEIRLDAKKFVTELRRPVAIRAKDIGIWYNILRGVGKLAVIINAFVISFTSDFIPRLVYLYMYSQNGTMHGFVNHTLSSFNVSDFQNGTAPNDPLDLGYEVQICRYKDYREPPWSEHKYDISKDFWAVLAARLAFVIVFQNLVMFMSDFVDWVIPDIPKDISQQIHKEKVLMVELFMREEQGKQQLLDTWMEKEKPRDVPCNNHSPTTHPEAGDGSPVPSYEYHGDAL
# TMEM16A inh: TMEM16A chloride channel inhibitors, primary screen, cell-based, HTS | HEK293 TMEM16A/YFP iodide influx fluorescence, ionomycin | normalized B-score (activity score, 25-100; higher = stronger inhibition) at 10 µM | 310,000 compounds, 1.2% hits | Anoctamin-1 (Mus musculus), Q8BHY3;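 active = ratio plate-corrected score three or more library SD toward inhibition, starting fluorescence score within five deviations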;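 note: score derived from kinetic fluorescence span divided by baseline fluorescence per well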
# CHT allo act: CHT positive allosteric modulators, primary screen, cell-based, membrane potential dye, choline EC20 | High affinity choline transporter 1 (Homo sapiens), Q9GZV3 | CHT-expressing cells; stronger effect = higher value; LV-AA mutant CHT in HEK293 cells | B-score at 10 µM | 310,000 compounds, 0.49% hits | AID 488977, 2010;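 active = initial fluorescence not abnormally high and integrated response B-score, plate-corrected, over 3 SD above library mean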
# CHT block: inhibitors of human choline transporter CHT | High affinity choline transporter 1 (Homo sapiens), Q9GZV3 | CHT-expressing cells, membrane potential dye, choline response; stronger effect = lower value | B-score at 10 µM | 310,000 compounds, 0.86% hits;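 active = B-score over 3 SD under the library average, and starting fluorescence ratio not unusually high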;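 note: choline stimulus applied at its EC90 after an EC20 pre-addition; B-score computed on integrated fluorescence ratio after choline addition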
# IMP-1 inhibitor: IMP-1 metallo-beta-lactamase inhibitors, primary screen, biochemical, epi-absorbance readout, Pseudomonas aeruginosa enzyme | metallo-beta-lactamase IMP-1 (Pseudomonas aeruginosa) | 290,000 compounds, 0.45% hits | inhibition, % at 5.6 µM | purified IMP-1, nitrocefin hydrolysis, epi-absorbance fluorescence;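 active = inhibition above the mean plus 3 SD of all compounds in the same screening run, cut at about 4.5% in these data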
#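 System: purified IMP-1 / Input: IMP-1 dispensed at 0.2 nM / Medium: 50 mM HEPES pH 7.1, 50 µM ZnSO4, 0.05% Brij 35 / Timing: 15 min enzyme–compound preincubation, then 25 min nitrocefin reaction, 25 °C / Technique: plate fluorescence quenching by hydrolysis product, ex 480/em 530 nm / Repeats: singlicate testing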
# Hits are given with their value; n = inactive; x = no result given.
SMILES,VIM-2 inhibitor,TMEM16A act,TMEM16A inh,CHT allo act,CHT block,IMP-1 inhibitor
Cc1cccc(NS(=O)(=O)c2c(C(=O)N3CCOCC3)c(C)n(C)c2C)c1C,n,n,n,n,n,n
O=C(Oc1cc2oc(=O)c3c(c2cc1Cl)CCCC3)c1ccco1,n,n,n,n,n,n
O=C(O)Cc1coc2ccc3ccccc3c12,n,n,n,n,n,n
COc1ccc(C(=O)C2CCCN(Cc3ccc4nonc4c3)C2)cc1F (stereo unspecified),n,n,25,n,n,n
CC(C)(C)c1ccc(-c2nnc(SCC(=O)c3ccc4c(c3)OCCO4)o2)cc1,n,n,100,n,n,n
C[n+]1ccc(/C=C/c2c[nH]c3ccc(F)cc23)cc1,n,n,n,n,n,4.6
COc1ccccc1NS(=O)(=O)c1cc(-c2cc(C)no2)ccc1OC,n,n,100,n,n,n
COCCNC(=O)c1cc2c(=O)n3cccc(C)c3nc2n1C,x,n,n,n,n,x
O=C(Nc1ccccc1)c1ccccc1OCC(O)CN1C(=O)c2ccccc2S1(=O)=O (stereo unspecified),n,n,100,n,n,n
O=C(OCc1ccc(F)cc1)c1ccc2c(c1)-c1ccccc1C2=O,n,n,n,n,n,4.6
CO/N=C/c1ccc(N2CCN(C(=O)c3ccc(Cl)cc3Cl)CC2)c([N+](=O)[O-])c1,n,n,100,n,n,n
CCOc1cc(O)c(-c2[nH]ncc2-c2nc(C)cs2)cc1CC,n,n,25,n,n,n
O=C(CCN1C(=O)C2C3C=CC(C4CC34)C2C1=O)Nc1ccc(Cl)cc1O (stereo unspecified),n,n,n,n,n,13
O=C(CCC(=O)c1cccs1)c1cccs1,n,n,n,n,n,4.6
CC[C@@H](C(=O)[C@@H](C)[C@@H](O)[C@H](C)CCc1ccc(C)c(O)c1C(=O)O)[C@H]1O[C@](CC)([C@H]2CC[C@](O)(CC)[C@H](C)O2)C[C@@H]1C,n,-5.5,100,n,n,n
CCCSc1nc(N)nc2c1ncn2C1OC(CO)C(O)C1O (stereo unspecified),x,n,x,x,x,x
Fc1ccc(-c2n[nH]c(=S)n2-c2ccc3c(c2)OCCO3)cc1,9.2,n,n,n,n,n
Cc1c(NS(=O)(=O)c2ccc3c(c2)OCCO3)cccc1-c1nc2cccnc2s1,n,n,25,n,n,n
Cc1ccc(NC(=O)CSCC(=O)OC(C)C(=O)Nc2ccc(S(N)(=O)=O)cc2)c(C)c1 (stereo unspecified),x,n,n,n,n,x
COc1ccc(CNC(=O)c2ccccc2SCC(=O)N2CCCC2)cc1OC,x,n,n,n,n,x
COc1cccc(Cn2c(=O)sc3ccccc3c2=O)c1,n,n,n,n,n,n
COc1ccc(-c2n(Cc3ccccc3)c3ccccc3[n+]2Cc2ccccc2)cc1,n,n,25,n,n,n
CCCc1cc(=O)oc2cc(C)cc(OC(C)C(=O)NCCCN3CCOCC3)c12 (stereo unspecified),n,n,n,n,n,n
COc1ccc(NC(=O)Cn2nnc(C(=O)Nc3ccc(F)c(Cl)c3)c2N)cc1,n,n,n,n,n,8.1
CC(=O)Nc1ccc(S(=O)(=O)Nc2cc(S(=O)(=O)N3CCCCC3)ccc2O)cc1,x,n,x,x,x,x
SMILES,VIM-2 inhibitor,TMEM16A act,TMEM16A inh,CHT allo act,CHT block,IMP-1 inhibitor
Nc1c(Cl)c(Cl)nc(C(=O)OCC(=O)N2CCCC2=O)c1Cl,x,n,n,n,n,x
CCCN(CCC)CCCNC(=O)c1ccc2c(Cl)c3c(nc2c1)CCC3,9.6,n,n,n,n,n
O=C1C(=O)N(Cc2ccncc2)C(c2ccccc2F)/C1=C(\O)c1ccc2c(c1)OCCO2 (stereo unspecified),11,n,n,n,n,n
CCCCCCCCN1[C@@H](CC(=O)OCC)c2cc(C(F)(F)F)ccc2S1(=O)=O,x,n,n,n,n,x
CCOC(=O)Cc1csc(NC(=O)c2cccc(OC)c2)n1,n,n,n,n,n,n
Cc1ccc(-n2c(-c3ccccc3)c[n+]3c2CCc2ccccc2-3)c(C)c1,n,n,n,n,n,n
O=C(COC(=O)/C=C/c1ccc(Cl)cc1Cl)NCC1CCCO1 (stereo unspecified),x,n,x,x,x,x
CCCn1cc(C(=O)N(C)C2CCCN(Cc3ccccc3F)C2)c(C)n1 (stereo unspecified),n,n,n,n,n,n
S=C(NCCSCc1c(Cl)cccc1Cl)Nc1ccccc1,n,n,100,n,n,n
CCn1cnc2cc(NC(=O)COc3ccc(C)cc3)ccc21,x,n,x,x,x,x
Cc1cccc(NC2=NCC(=O)N2Cc2ccccc2)c1,n,n,n,n,n,8.6
Cc1cc(=O)n2nc(N3CCCC(C(=O)N4CCOCC4)C3)sc2n1 (stereo unspecified),n,-5.5,n,n,n,n
O=C1C[C@@H]2c3c(cccc3CN1Cc1ccc(Br)cc1)C[C@@H](O)[C@H]2O,x,n,x,x,x,x
CCOc1ccc(C(=S)NC2CCCCC2)cc1OCC,n,-6.5,n,n,n,n
COC(=O)CSc1nc2ccc(NC(=O)c3ccccc3C(=O)N3CCOCC3)cc2s1,n,n,n,n,n,n
COCCNC(=O)Cc1c(C)c2c(cc(C)c3c(C(C)(C)C)coc32)oc1=O,n,n,n,n,n,n
CC(=O)Nc1ccc(C(=O)CN2CCN(c3ccccc3)CC2)cc1,n,n,n,n,n,22
CCOC(=O)c1ccc(N/C=C/C(=O)c2ccccc2)cc1,n,n,n,n,n,n
O=C(Nc1cccnc1)c1ccccc1Oc1ccccc1,n,n,n,n,n,n
O=C(CCN1CCc2ccccc2C(c2ccccc2)C1)c1ccc2c(c1)OCCO2 (stereo unspecified),n,n,n,n,-8.9,n
CCOC(=O)C1CCN(C(=O)CCn2c(=O)c3cccn3c3cccnc32)CC1,n,n,n,n,n,n

# Screens from PubChem BioAssay.
